From ChEMBL document CHEMBL1146535, “New manzamine alkaloids with activity against infectious and tropical parasitic diseases from an Indonesian sponge” (J Nat Prod, 2003)
In brackets after ≈: the same amount, converted by molar mass. Activity calls are given as the source filed them. The rule behind the calls is not given here.

Key:
Leishmania donovani = assay: Antileishmanial activity against Leishmania donovani promastigotes expressing luciferase; format: functional, organism-based
Method in brief: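 Transgenic L. donovani promastigote line stably expressing luciferase used as the test organism. Pentamidine and amphotericin B run alongside as reference antileishmanials.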

[1] = test system: Mycobacterium tuberculosis; assay: Antimycobacterial activity against Mycobacterium tuberculosis H37Rv; format: functional
Vero = assay: Cytotoxicity against african green monkey Vero cells; format: cell-based; details: chlorocebus sabaeus
Plasmodium falciparum [2] = assay: Antimalarial activity against Plasmodium falciparum D6; format: functional, organism-based
Plasmodium falciparum [3] = assay: Antimalarial activity against chloroquine-resistant Plasmodium falciparum W2; format: functional, organism-based
HT-29 = assay: Cytotoxicity against human HT-29 cells; format: functional, cell-based
[4] = Cytotoxicity against human H116 cells; format: functional, cell-based
[5] = Cytotoxicity against mouse MS1 cells; format: cell-based; details: MS-1
[6] = test system: Human immunodeficiency virus 1; assay: Antiviral activity against HIV1 in human PBM cells; format: functional, organism-based; details: Human immunodeficiency virus 1, PBMC
[7] = Cytotoxicity against human […] cells; format: functional, cell-based

SMILES | Activity (Leishmania donovani) | MIC [1] [µg/mL] | Activity (Vero) | Activity (Plasmodium falciparum [2]) | Activity (Plasmodium falciparum [3]) | other results
O=C1CCCN2[C@@H]3[C@@]45CN6CCCC/C=C\CC[C@]3(C=C(c3nccc7c3[nH]c3ccccc37)[C@@H]4CC6)O[C@@]2(CC1)C5 | inactive | 128 (≈ 227 µM) | Non-toxic | inactive | inactive | –
O[C@@H]1CCCN2[C@@H](CC1)C[C@]13CN4CCCC/C=C\CC[C@](O)(C=C(c5nccc6c5[nH]c5ccccc56)[C@@H]1CC4)[C@H]23 [32,33-DIHYDRO-31-HYDROXYMANZAMINE A] | inactive | – | Non-toxic | inactive | inactive | –
O[C@]12C=C(c3nccc4c3[nH]c3ccccc34)C3CCN(CCCC/C=C\CC1)C[C@@]31C[C@]34CC[C@H](CCCN3[C@H]12)O4 (stereo not given in full) [6-Deoxymanzamine X] | – | 1.77 (≈ 3.13 µM) | 4760 ng/mL | – | – | IC50 (Leishmania donovani): 3.2 µg/mL (≈ 5.67 µM); IC90 (Leishmania donovani): 7.5 µg/mL (≈ 13.3 µM); IC50 (HT-29): 0.5 µg/mL (≈ 0.885 µM); IC50 [4]: 0.5 µg/mL (≈ 0.885 µM); IC50 (Plasmodium falciparum [2]): 1.3 µg/mL (≈ 2.3 µM); IC50 [5]: 1 µg/mL (≈ 1.77 µM); EC50 [6]: 1600 nM; IC50 [7]: 1 µg/mL (≈ 1.77 µM); IC50 (Plasmodium falciparum [3]): 1.4 µg/mL (≈ 2.48 µM)
O=C1CCCN2[C@@H](CC1)C[C@]13CN4CCCC/C=C\CC[C@](O)(C=C(c5nccc6c5[nH]c5c(O)cccc56)C1CC4)[C@H]23 (stereo not given in full) [MANZAMINE F] | – | 2.56 (≈ 4.41 µM) | Non-toxic | – | – | –
O[C@]12C=C(c3nccc4c3[nH]c3ccccc34)[C@@H]3CCN(CCCC/C=C\CC1)C[C@@]31C[C@@H]3/C=C\CCCCN3[C@H]12 [MANZAMINE A] | – | 1.53 (≈ 2.79 µM) | 1200 ng/mL | – | – | EC50 [6]: 590 nM
Oc1cccc2c1[nH]c1c(C3=C[C@@]4(O)CC/C=C\CCCCN5CC[C@@H]3[C@]3(CC6/C=C\CCCCN6[C@H]34)C5)nccc12 (stereo not given in full) | – | 0.91 (≈ 1.61 µM) | 1100 ng/mL | – | – | EC50 [6]: 4200 nM
O=C(c1c[nH]cn1)c1nccc2c1[nH]c1ccccc12 [DES-N-METHYLXESTOMANZAMINE A] | – | – | Non-toxic | inactive | inactive | IC50 (Leishmania donovani): 35 µg/mL (≈ 133 µM); IC90 (Leishmania donovani): > 50 µg/mL
O=C1NCCc2c1[nH]c1ccccc21 | inactive | – | Non-toxic | inactive | inactive | –
C1=C(c2nccc3c2[nH]c2ccccc23)[C@@H]2CCN3CCCC/C=C\CC[C@]14O[C@@]15/C=C\CCCCN1[C@@H]4[C@]2(C3)C5 [12,34-OXAMANZAMINE A] | – | – | Non-toxic | – | inactive | –
Oc1ccc2[nH]c3c(C4=C[C@@]5(O)CC/C=C\CCCCN6CC[C@@H]4[C@@]4(C6)C[C@@]67CC[C@@H](CCCN6[C@H]45)O7)nccc3c2c1 [MANZAMINE X] | – | – | Non-toxic | – | – | IC50 (Leishmania donovani): 5.7 µg/mL (≈ 9.81 µM); IC90 (Leishmania donovani): 11 µg/mL (≈ 18.9 µM); IC50 (HT-29): 0.5 µg/mL (≈ 0.861 µM); IC50 [4]: 5.1 µg/mL (≈ 8.78 µM); IC50 (Plasmodium falciparum [2]): 0.95 µg/mL (≈ 1.64 µM); IC50 [5]: 5.1 µg/mL (≈ 8.78 µM); IC50 [7]: 5.1 µg/mL (≈ 8.78 µM); IC50 (Plasmodium falciparum [3]): 2 µg/mL (≈ 3.44 µM)
OC1=C[C@@]2(O)CC/C=C\CCCCN3CC[C@@H]1[C@]1(C[C@@H]4/C=C\CCCCN4[C@H]12)C3 [IRCINOL A] | – | – | – | – | – | IC50 (Leishmania donovani): 0.9 µg/mL (≈ 2.26 µM); IC90 (Leishmania donovani): 1.7 µg/mL (≈ 4.27 µM)
O=C1[C@@H]2CCCCCCN2[C@@H]2[C@]13CN1CCCC/C=C\CC[C@]2(O)C=C(c2nccc4c2[nH]c2ccc(O)cc24)[C@@H]3CC1 | inactive | – | Non-toxic | inactive | inactive | –
c1ccc2c(c1)[nH]c1cnccc12 [NORHARMANE] | inactive | – | Non-toxic | inactive | inactive | –
O=C1CCCN2[C@@H](CC1)C[C@]13CN4CCCC/C=C\CC[C@](O)(C=C(c5nccc6c5[nH]c5ccccc56)C1CC4)[C@H]23 (stereo not given in full) [MANZAMINE E] | – | 3.76 (≈ 6.66 µM) | Non-toxic | – | – | –
